pEC50: −log10 of the molar value.
Assays:
[1] = Pharmacokinetic parameter k2 was determined; type: ADME
Method in brief: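 First-order rate constant for chemical conversion of the parent nitrosourea to its active alkylating intermediate. Measured in aqueous buffer or human serum at pH 7.4 and 37 °C.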

[2] = Alkylating activity was determined; type: ADME
[3] = Carbamoylating activity was determined; type: ADME
P388 [4] = assay: Mean value for the exposure for P388 to the drug following a variety of treatment schedules at pH 7.4 and 37 degree; conditions: Mus musculus, read-out: ED50 (the source's name)
P388 [5] = assay: Mean value for the exposure for P388 to the drug for a period of 60 min; type: functional; conditions: Mus musculus, P388, 1 h; read-out: ED50 (the source's name)
Method in brief: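 P388 mouse leukemia cells in log-phase suspension culture (Fischer's medium, 10% horse serum) at 1 × 10^6 cells/mL, exposed at 37 °C, pH 7.4, to graded initial drug concentrations (ethanol/water vehicle, <0.1% ethanol) in duplicate tubes for the stated period. Cells then diluted to 6.6 × 10^4 cells/mL in fresh medium, grown 48 h, Coulter counted; ED50 = dose giving 50% decrease in cell number versus untreated.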

| Compound | k2 [1] [min⁻¹] | Alkylating activity [2] | Carbamoylating activity [3] | pEC50 (P388 [4]) | pEC50 (P388 [5]) |
| --- | --- | --- | --- | --- | --- |
| O=NN(CCCl)C(=O)NC1CCC(=O)NC1=O (stereo not given) | 0.027 | 360 | 24 | 5.19 | 5.09 |
| NC(=O)N(CCCl)N=O | 0.53 | 1000 | 20 | 5.24 | 5.22 |
| O=NN(CCCl)C(=O)NCCCl [CARMUSTINE] | 0.014 | 260 | 70 | 5.20 | 4.88 |
| O=NN(CCCl)C(=O)N[C@H]1C(O)O[C@H](CO)[C@@H](O)[C@@H]1O (stereo not given in full) [CHLOROZOTOCIN] | 0.033 | 450 | 2 | 4.93 | 4.77 |
| O=NN(CCCl)C(=O)NC1CCCCC1 [LOMUSTINE] | 0.013 | 100 | 100 | 5.17 | 4.89 |

— ChEMBL document CHEMBL1122484, “An analysis of 1-(2-chloroethyl)-1-nitrosourea activity at the cellular level” (J Med Chem, 1983)
